Measured values taken from ChEMBL document CHEMBL3044834, “Novel protoporphyrinogen oxidase inhibitors: 3H-pyrazolo[3,4-d][1,2,3]triazin-4-one derivatives” (J Agric Food Chem, 2008).

tested on: Digitaria sanguinalis; test: Herbicidal activity against Digitaria sanguinalis (hairy crabgrass) assessed as inhibition of fresh weed plant weight at 1500 g/ha using pre-emergence treatment protocol; assay type: functional

`CCOc1cc(-n2nnc3c(cnn3C)c2=O)c(F)cc1Cl` and `CCCCOc1cc(-n2nnc3c(cnn3C)c2=O)c(F)cc1Cl` are the same in inhibition at 1500 g/ha: 0% for the first, 0% for the second.

`C=CCOc1cc(-n2nnc3c(cnn3C)c2=O)c(F)cc1Cl` and `C#CCOc1cc(-n2nnc3c(cnn3C)c2=O)c(F)cc1Cl` are the same in inhibition at 1500 g/ha: 0% for the first, 0% for the second.

Compared with `C=CCOc1cc(-n2nnc3c(c(C)nn3C)c2=O)c(F)cc1Cl`, `C#CCOc1cc(-n2nnc3c(c(C)nn3C)c2=O)c(F)cc1Cl` is higher in inhibition at 1500 g/ha: 0% for the first, 38.3% for the second.

Compared with `C#CCN1C(=O)COc2cc(F)c(-n3nnc4c(c(C(F)(F)F)nn4C)c3=O)cc21`, `C=CCN1C(=O)COc2cc(F)c(-n3nnc4c(c(C(F)(F)F)nn4C)c3=O)cc21` is lower in inhibition at 1500 g/ha: 8.3% for the first, 0% for the second.

Compared with `CCOC(=O)Oc1cc(-n2nnc3c(cnn3C)c2=O)c(F)cc1Cl`, `C=CCN1C(=O)COc2cc(F)c(-n3nnc4c(c(C)nn4C)c3=O)cc21` is higher in inhibition at 1500 g/ha: 0% for the first, 47.7% for the second.

tested on: Amaranthus retroflexus; test: Herbicidal activity against Amaranthus retroflexus assessed as inhibition of fresh weed plant weight at 1500 g/ha using post-emergence treatment protocol; assay type: functional
Procedure, shortened: (§1)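 Test compounds made up as emulsions by dissolving in 100 µL N,N-dimethylformamide, then adding a little Tween 20 and water. For post-emergence, weed seedlings at one leaf and one stem were sprayed at the same rates as the pre-emergence test. Fresh weight was recorded 15 days after treatment and expressed as percent inhibition versus controls. All treatments were run in triplicate.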

First: CCOc1cc(-n2nnc3c(cnn3C)c2=O)c(F)cc1Cl
Second: CCCCOc1cc(-n2nnc3c(cnn3C)c2=O)c(F)cc1Cl
The inhibition at 1500 g/ha of the first is higher: 70.6% for the first, 16.6% for the second.

`C=CCOc1cc(-n2nnc3c(cnn3C)c2=O)c(F)cc1Cl` and `C#CCOc1cc(-n2nnc3c(cnn3C)c2=O)c(F)cc1Cl` are the same in inhibition at 1500 g/ha: 0% for the first, 0% for the second.

Going from `C=CCOc1cc(-n2nnc3c(c(C)nn3C)c2=O)c(F)cc1Cl` to `C#CCOc1cc(-n2nnc3c(c(C)nn3C)c2=O)c(F)cc1Cl`, the inhibition at 1500 g/ha falls from 14.7% to 0%.

`C#CCN1C(=O)COc2cc(F)c(-n3nnc4c(c(C(F)(F)F)nn4C)c3=O)cc21` and `C=CCN1C(=O)COc2cc(F)c(-n3nnc4c(c(C(F)(F)F)nn4C)c3=O)cc21` are the same in inhibition at 1500 g/ha: 0% for the first, 0% for the second.

Compared with `CCOC(=O)Oc1cc(-n2nnc3c(cnn3C)c2=O)c(F)cc1Cl`, `C=CCN1C(=O)COc2cc(F)c(-n3nnc4c(c(C)nn4C)c3=O)cc21` is lower in inhibition at 1500 g/ha: 7.7% for the first, 0% for the second.

tested on: Amaranthus retroflexus; test: Herbicidal activity against Amaranthus retroflexus assessed as inhibition of fresh weed plant weight at 1500 g/ha using pre-emergence treatment protocol; assay type: functional

`CCOc1cc(-n2nnc3c(cnn3C)c2=O)c(F)cc1Cl` and `CCCCOc1cc(-n2nnc3c(cnn3C)c2=O)c(F)cc1Cl` are the same in inhibition at 1500 g/ha: 0% for the first, 0% for the second.

Compared with `C=CCOc1cc(-n2nnc3c(cnn3C)c2=O)c(F)cc1Cl`, `C#CCOc1cc(-n2nnc3c(cnn3C)c2=O)c(F)cc1Cl` is lower in inhibition at 1500 g/ha: 10.6% for the first, 0% for the second.

`C=CCOc1cc(-n2nnc3c(c(C)nn3C)c2=O)c(F)cc1Cl` and `C#CCOc1cc(-n2nnc3c(c(C)nn3C)c2=O)c(F)cc1Cl` are the same in inhibition at 1500 g/ha: 0% for the first, 0% for the second.

Compared with `C#CCN1C(=O)COc2cc(F)c(-n3nnc4c(c(C(F)(F)F)nn4C)c3=O)cc21`, `C=CCN1C(=O)COc2cc(F)c(-n3nnc4c(c(C(F)(F)F)nn4C)c3=O)cc21` is higher in inhibition at 1500 g/ha: 0% for the first, 1.2% for the second.

First: CCOC(=O)Oc1cc(-n2nnc3c(cnn3C)c2=O)c(F)cc1Cl
Second: C=CCN1C(=O)COc2cc(F)c(-n3nnc4c(c(C)nn4C)c3=O)cc21
The inhibition at 1500 g/ha of the first is lower: 0% for the first, 50% for the second.

tested on: Digitaria sanguinalis; test: Herbicidal activity against Digitaria sanguinalis (hairy crabgrass) assessed as inhibition of fresh weed plant weight at 1500 g/ha using post-emergence treatment protocol; assay type: functional; procedure, shortened: as §1

`CCOc1cc(-n2nnc3c(cnn3C)c2=O)c(F)cc1Cl` and `CCCCOc1cc(-n2nnc3c(cnn3C)c2=O)c(F)cc1Cl` are the same in inhibition at 1500 g/ha: 0% for the first, 0% for the second.

Compared with `C=CCOc1cc(-n2nnc3c(cnn3C)c2=O)c(F)cc1Cl`, `C#CCOc1cc(-n2nnc3c(cnn3C)c2=O)c(F)cc1Cl` is higher in inhibition at 1500 g/ha: 17.9% for the first, 19.6% for the second.

First: C=CCOc1cc(-n2nnc3c(c(C)nn3C)c2=O)c(F)cc1Cl
Second: C#CCOc1cc(-n2nnc3c(c(C)nn3C)c2=O)c(F)cc1Cl
The inhibition at 1500 g/ha of the first is higher: 16.6% for the first, 0% for the second.

`C#CCN1C(=O)COc2cc(F)c(-n3nnc4c(c(C(F)(F)F)nn4C)c3=O)cc21` and `C=CCN1C(=O)COc2cc(F)c(-n3nnc4c(c(C(F)(F)F)nn4C)c3=O)cc21` are the same in inhibition at 1500 g/ha: 0% for the first, 0% for the second.

`CCOC(=O)Oc1cc(-n2nnc3c(cnn3C)c2=O)c(F)cc1Cl` and `C=CCN1C(=O)COc2cc(F)c(-n3nnc4c(c(C)nn4C)c3=O)cc21` are the same in inhibition at 1500 g/ha: 0% for the first, 0% for the second.

tested on: Brassica rapa subsp. oleifera; test: Herbicidal activity against Brassica rapa subsp. oleifera assessed as inhibition of fresh weed plant weight at 1500 g/ha using post-emergence treatment protocol; assay type: functional; procedure, shortened: as §1

Compared with `CCOc1cc(-n2nnc3c(cnn3C)c2=O)c(F)cc1Cl`, `CCCCOc1cc(-n2nnc3c(cnn3C)c2=O)c(F)cc1Cl` is lower in inhibition at 1500 g/ha: 21.5% for the first, 16.1% for the second.

First: C=CCOc1cc(-n2nnc3c(cnn3C)c2=O)c(F)cc1Cl
Second: C#CCOc1cc(-n2nnc3c(cnn3C)c2=O)c(F)cc1Cl
The inhibition at 1500 g/ha of the first is lower: 1.2% for the first, 9.2% for the second.

First: C=CCOc1cc(-n2nnc3c(c(C)nn3C)c2=O)c(F)cc1Cl
Second: C#CCOc1cc(-n2nnc3c(c(C)nn3C)c2=O)c(F)cc1Cl
The inhibition at 1500 g/ha of the first is higher: 7.5% for the first, 0% for the second.

Compared with `C#CCN1C(=O)COc2cc(F)c(-n3nnc4c(c(C(F)(F)F)nn4C)c3=O)cc21`, `C=CCN1C(=O)COc2cc(F)c(-n3nnc4c(c(C(F)(F)F)nn4C)c3=O)cc21` is lower in inhibition at 1500 g/ha: 20.8% for the first, 12% for the second.

`CCOC(=O)Oc1cc(-n2nnc3c(cnn3C)c2=O)c(F)cc1Cl` and `C=CCN1C(=O)COc2cc(F)c(-n3nnc4c(c(C)nn4C)c3=O)cc21` are the same in inhibition at 1500 g/ha: 0% for the first, 0% for the second.

tested on: Brassica rapa subsp. oleifera; test: Herbicidal activity against Brassica rapa subsp. oleifera assessed as inhibition of fresh weed plant weight at 1500 g/ha using pre-emergence treatment protocol; assay type: functional

First: CCOc1cc(-n2nnc3c(cnn3C)c2=O)c(F)cc1Cl
Second: CCCCOc1cc(-n2nnc3c(cnn3C)c2=O)c(F)cc1Cl
The inhibition at 1500 g/ha of the first is higher: 29.8% for the first, 4.8% for the second.

First: C=CCOc1cc(-n2nnc3c(cnn3C)c2=O)c(F)cc1Cl
Second: C#CCOc1cc(-n2nnc3c(cnn3C)c2=O)c(F)cc1Cl
The inhibition at 1500 g/ha of the first is lower: 7.4% for the first, 12.7% for the second.

First: C=CCOc1cc(-n2nnc3c(c(C)nn3C)c2=O)c(F)cc1Cl
Second: C#CCOc1cc(-n2nnc3c(c(C)nn3C)c2=O)c(F)cc1Cl
The inhibition at 1500 g/ha of the first is lower: 7.8% for the first, 9.5% for the second.

`C#CCN1C(=O)COc2cc(F)c(-n3nnc4c(c(C(F)(F)F)nn4C)c3=O)cc21` and `C=CCN1C(=O)COc2cc(F)c(-n3nnc4c(c(C(F)(F)F)nn4C)c3=O)cc21` are the same in inhibition at 1500 g/ha: 0% for the first, 0% for the second.

Compared with `CCOC(=O)Oc1cc(-n2nnc3c(cnn3C)c2=O)c(F)cc1Cl`, `C=CCN1C(=O)COc2cc(F)c(-n3nnc4c(c(C)nn4C)c3=O)cc21` is higher in inhibition at 1500 g/ha: 0% for the first, 34.6% for the second.

tested on: Echinochloa crus-galli; test: Herbicidal activity against Echinochloa crus-galli (barnyard grass) assessed as inhibition of fresh weed plant weight at 1500 g/ha using pre-emergence treatment protocol; assay type: functional

First: CCOc1cc(-n2nnc3c(cnn3C)c2=O)c(F)cc1Cl
Second: CCCCOc1cc(-n2nnc3c(cnn3C)c2=O)c(F)cc1Cl
The inhibition at 1500 g/ha of the first is higher: 12.4% for the first, 0% for the second.

Compared with `C=CCOc1cc(-n2nnc3c(cnn3C)c2=O)c(F)cc1Cl`, `C#CCOc1cc(-n2nnc3c(cnn3C)c2=O)c(F)cc1Cl` is lower in inhibition at 1500 g/ha: 11% for the first, 0% for the second.

Compared with `C=CCOc1cc(-n2nnc3c(c(C)nn3C)c2=O)c(F)cc1Cl`, `C#CCOc1cc(-n2nnc3c(c(C)nn3C)c2=O)c(F)cc1Cl` is lower in inhibition at 1500 g/ha: 17.2% for the first, 0% for the second.

First: C#CCN1C(=O)COc2cc(F)c(-n3nnc4c(c(C(F)(F)F)nn4C)c3=O)cc21
Second: C=CCN1C(=O)COc2cc(F)c(-n3nnc4c(c(C(F)(F)F)nn4C)c3=O)cc21
The inhibition at 1500 g/ha of the first is higher: 3% for the first, 0% for the second.

Compared with `CCOC(=O)Oc1cc(-n2nnc3c(cnn3C)c2=O)c(F)cc1Cl`, `C=CCN1C(=O)COc2cc(F)c(-n3nnc4c(c(C)nn4C)c3=O)cc21` is higher in inhibition at 1500 g/ha: 19.8% for the first, 22.3% for the second.

tested on: Echinochloa crus-galli; test: Herbicidal activity against Echinochloa crus-galli (barnyard grass) assessed as inhibition of fresh weed plant weight at 1500 g/ha using post-emergence treatment protocol; assay type: functional; procedure, shortened: as §1

Compared with `CCOc1cc(-n2nnc3c(cnn3C)c2=O)c(F)cc1Cl`, `CCCCOc1cc(-n2nnc3c(cnn3C)c2=O)c(F)cc1Cl` is lower in inhibition at 1500 g/ha: 20.2% for the first, 0% for the second.

Going from `C=CCOc1cc(-n2nnc3c(cnn3C)c2=O)c(F)cc1Cl` to `C#CCOc1cc(-n2nnc3c(cnn3C)c2=O)c(F)cc1Cl`, the inhibition at 1500 g/ha falls from 28% to 20.8%.

First: C=CCOc1cc(-n2nnc3c(c(C)nn3C)c2=O)c(F)cc1Cl
Second: C#CCOc1cc(-n2nnc3c(c(C)nn3C)c2=O)c(F)cc1Cl
The inhibition at 1500 g/ha of the first is higher: 21% for the first, 0% for the second.

Going from `C#CCN1C(=O)COc2cc(F)c(-n3nnc4c(c(C(F)(F)F)nn4C)c3=O)cc21` to `C=CCN1C(=O)COc2cc(F)c(-n3nnc4c(c(C(F)(F)F)nn4C)c3=O)cc21`, the inhibition at 1500 g/ha rises from 8.2% to 13.6%.

First: CCOC(=O)Oc1cc(-n2nnc3c(cnn3C)c2=O)c(F)cc1Cl
Second: C=CCN1C(=O)COc2cc(F)c(-n3nnc4c(c(C)nn4C)c3=O)cc21
The inhibition at 1500 g/ha of the first is higher: 37.7% for the first, 0% for the second.
